Activity calls are given as the source filed them.
Columns and labels:
[1] = system: dengue virus type 2; assay: Inhibition of N-terminal His6-tagged DENV2 NS2B-NS3 protease at<50 uM using Boc-Gly-Lys-Arg-AMC33 as substrate measured for 600 secs by fluorescence based assay
[2] = target: Genome polyprotein (West Nile virus) (UniProt P06935); assay: Inhibition of C-terminal His6-tagged West Nile virus NS2B (52 to 96 residues)-G4SG4-NS3 (1 to 184 residues) expressed in Escherichia coli BL21(DE3) cells at <50 uM using Boc-Gly-Lys-Arg-AMC33 as substrate measured for 600 secs by fluorescence based assay
Sequence of Genome polyprotein (West Nile virus) (P06935 whole entry, the tested form may be a part): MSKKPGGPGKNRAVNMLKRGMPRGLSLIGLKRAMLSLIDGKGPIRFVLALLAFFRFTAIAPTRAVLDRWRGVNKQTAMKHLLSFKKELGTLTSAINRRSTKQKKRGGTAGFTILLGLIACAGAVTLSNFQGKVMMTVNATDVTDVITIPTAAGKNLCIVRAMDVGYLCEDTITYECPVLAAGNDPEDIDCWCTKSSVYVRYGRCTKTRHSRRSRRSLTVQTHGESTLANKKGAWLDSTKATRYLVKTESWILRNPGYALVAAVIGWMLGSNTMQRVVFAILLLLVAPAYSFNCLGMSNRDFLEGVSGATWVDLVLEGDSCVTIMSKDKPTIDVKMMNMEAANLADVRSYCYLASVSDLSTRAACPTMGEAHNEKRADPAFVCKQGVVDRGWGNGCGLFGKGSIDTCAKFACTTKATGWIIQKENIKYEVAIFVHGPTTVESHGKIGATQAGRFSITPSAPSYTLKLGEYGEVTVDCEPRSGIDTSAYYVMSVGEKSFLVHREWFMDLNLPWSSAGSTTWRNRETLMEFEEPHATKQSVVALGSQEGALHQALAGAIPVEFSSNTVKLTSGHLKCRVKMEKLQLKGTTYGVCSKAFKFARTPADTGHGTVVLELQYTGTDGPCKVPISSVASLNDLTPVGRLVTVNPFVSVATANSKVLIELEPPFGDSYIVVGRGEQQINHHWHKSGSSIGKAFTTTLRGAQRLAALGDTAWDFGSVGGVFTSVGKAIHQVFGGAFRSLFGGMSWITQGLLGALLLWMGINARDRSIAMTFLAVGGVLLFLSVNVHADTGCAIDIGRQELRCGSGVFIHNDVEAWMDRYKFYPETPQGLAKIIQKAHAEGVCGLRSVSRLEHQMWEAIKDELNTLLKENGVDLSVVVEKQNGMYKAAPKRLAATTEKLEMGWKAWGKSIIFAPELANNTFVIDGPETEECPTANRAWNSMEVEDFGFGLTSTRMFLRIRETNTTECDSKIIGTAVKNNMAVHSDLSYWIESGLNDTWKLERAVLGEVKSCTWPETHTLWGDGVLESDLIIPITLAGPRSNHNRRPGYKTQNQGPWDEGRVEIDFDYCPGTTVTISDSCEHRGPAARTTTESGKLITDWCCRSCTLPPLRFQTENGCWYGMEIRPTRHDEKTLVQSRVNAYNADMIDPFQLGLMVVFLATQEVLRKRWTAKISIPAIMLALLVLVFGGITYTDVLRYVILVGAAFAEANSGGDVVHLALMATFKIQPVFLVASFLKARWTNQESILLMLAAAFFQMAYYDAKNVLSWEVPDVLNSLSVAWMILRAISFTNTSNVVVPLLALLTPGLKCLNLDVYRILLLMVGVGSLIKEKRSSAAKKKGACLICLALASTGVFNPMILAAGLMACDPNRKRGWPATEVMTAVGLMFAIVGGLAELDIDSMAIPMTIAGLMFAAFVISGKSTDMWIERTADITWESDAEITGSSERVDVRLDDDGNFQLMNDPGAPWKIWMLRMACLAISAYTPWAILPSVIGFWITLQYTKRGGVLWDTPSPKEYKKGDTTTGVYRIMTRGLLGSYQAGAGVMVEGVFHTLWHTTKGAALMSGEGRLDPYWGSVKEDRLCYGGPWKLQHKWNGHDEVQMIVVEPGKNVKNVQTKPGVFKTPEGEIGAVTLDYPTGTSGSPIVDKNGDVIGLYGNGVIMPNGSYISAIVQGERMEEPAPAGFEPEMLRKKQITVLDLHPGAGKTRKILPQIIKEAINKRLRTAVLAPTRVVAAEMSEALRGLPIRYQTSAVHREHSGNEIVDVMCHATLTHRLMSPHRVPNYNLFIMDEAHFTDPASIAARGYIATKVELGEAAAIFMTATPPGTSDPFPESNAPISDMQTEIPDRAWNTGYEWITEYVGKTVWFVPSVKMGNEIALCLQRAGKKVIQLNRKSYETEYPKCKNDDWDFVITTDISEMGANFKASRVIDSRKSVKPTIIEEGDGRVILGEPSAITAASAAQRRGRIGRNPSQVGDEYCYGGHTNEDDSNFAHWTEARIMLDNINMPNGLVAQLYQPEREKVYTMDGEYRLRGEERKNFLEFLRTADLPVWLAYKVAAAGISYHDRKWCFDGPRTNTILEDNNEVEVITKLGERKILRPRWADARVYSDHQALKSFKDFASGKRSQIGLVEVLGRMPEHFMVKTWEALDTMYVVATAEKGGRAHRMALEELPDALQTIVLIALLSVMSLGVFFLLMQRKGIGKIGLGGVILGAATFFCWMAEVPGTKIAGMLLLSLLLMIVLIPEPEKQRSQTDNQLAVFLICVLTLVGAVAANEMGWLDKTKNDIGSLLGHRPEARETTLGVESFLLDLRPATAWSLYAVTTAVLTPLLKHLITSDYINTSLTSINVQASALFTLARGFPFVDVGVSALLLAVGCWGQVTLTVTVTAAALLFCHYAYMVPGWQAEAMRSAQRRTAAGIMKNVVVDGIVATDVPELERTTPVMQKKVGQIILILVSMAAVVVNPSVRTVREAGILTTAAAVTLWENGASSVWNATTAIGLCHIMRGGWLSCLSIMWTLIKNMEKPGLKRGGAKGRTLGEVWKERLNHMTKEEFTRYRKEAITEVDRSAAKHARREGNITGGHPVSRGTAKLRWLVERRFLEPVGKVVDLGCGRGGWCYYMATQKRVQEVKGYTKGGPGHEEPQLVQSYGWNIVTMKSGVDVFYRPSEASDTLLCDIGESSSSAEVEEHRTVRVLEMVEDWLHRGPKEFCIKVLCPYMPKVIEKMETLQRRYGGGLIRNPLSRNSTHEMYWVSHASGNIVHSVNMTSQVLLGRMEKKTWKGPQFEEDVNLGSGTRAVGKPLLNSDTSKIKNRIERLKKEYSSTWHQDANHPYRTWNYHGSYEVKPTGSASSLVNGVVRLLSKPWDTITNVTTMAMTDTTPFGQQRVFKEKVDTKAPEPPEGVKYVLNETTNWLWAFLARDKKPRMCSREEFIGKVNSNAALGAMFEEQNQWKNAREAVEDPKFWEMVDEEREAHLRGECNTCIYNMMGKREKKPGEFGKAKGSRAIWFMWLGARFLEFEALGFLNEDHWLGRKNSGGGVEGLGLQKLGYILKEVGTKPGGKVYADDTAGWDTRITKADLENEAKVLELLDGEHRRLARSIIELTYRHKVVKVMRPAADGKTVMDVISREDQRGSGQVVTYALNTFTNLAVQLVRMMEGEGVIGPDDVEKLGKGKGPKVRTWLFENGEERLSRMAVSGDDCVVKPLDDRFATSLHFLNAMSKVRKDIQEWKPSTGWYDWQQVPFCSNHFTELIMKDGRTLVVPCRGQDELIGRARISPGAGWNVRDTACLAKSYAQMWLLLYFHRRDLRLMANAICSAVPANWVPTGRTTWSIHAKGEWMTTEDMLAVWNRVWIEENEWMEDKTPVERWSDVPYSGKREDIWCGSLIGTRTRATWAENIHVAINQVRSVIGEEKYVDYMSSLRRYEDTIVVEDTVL

[3] = target: Genome polyprotein (West Nile virus, UniProt P06935); assay: Inhibition of C-terminal His6-tagged West Nile virus NS2B (52 to 96 residues)-G4SG4-NS3 (1 to 184 residues) expressed in Escherichia coli BL21(DE3) cells using Boc-Gly-Lys-Arg-AMC33 as substrate measured for 600 secs by fluorescence based assay
Sequence of Genome polyprotein (P06935 1371-1501 limits assumed): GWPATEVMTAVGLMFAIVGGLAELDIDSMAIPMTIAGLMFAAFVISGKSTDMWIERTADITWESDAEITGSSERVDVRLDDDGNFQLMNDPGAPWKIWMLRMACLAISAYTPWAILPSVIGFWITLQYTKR
Sequence of Genome polyprotein (P06935 1502-2120 limits assumed): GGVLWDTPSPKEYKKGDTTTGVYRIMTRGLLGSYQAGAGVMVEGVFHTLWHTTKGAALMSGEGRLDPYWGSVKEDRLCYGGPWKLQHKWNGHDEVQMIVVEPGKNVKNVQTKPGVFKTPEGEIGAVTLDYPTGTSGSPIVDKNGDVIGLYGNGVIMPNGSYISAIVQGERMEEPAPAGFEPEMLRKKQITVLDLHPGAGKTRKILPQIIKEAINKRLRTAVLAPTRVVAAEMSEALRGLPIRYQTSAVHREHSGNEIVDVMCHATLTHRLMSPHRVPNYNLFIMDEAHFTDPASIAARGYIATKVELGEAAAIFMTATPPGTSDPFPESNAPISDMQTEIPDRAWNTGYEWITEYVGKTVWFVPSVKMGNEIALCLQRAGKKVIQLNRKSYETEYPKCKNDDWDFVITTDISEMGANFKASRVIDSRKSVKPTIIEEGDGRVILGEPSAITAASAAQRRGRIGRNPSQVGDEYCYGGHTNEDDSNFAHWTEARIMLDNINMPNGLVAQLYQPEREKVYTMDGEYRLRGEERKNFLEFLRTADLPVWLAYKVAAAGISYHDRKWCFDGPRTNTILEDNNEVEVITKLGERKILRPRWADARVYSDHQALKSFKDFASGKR
Summary of the method: (§1)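 Ki values were obtained by fluorescence-based protease assays, only for ligands below the 50 μM inhibition cutoff. The commercially available racemic mixtures were tested.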

[4] = target: Nonstructural protein 3 (Zika virus) (UniProt A0A024AXB9); assay: Inhibition of Zika virus NS2B-NS3 protease at <50 uM using Bz-Nle-Lys-Lys-Arg-AMC as substrate preincubated for 10 mins followed by substrate addition and measured for 70 secs by fluorophotometric analysis
Sequence of Nonstructural protein 3 (Zika virus) (A0A024AXB9 as listed by the source): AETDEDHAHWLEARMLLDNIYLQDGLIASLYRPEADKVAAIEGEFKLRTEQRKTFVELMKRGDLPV

[5] = Inhibition of N-terminal His6-tagged DENV2 NS2B-NS3 protease using Boc-Gly-Lys-Arg-AMC33 as substrate measured for 600 secs by fluorescence based assay; parameters: species or system dengue virus type 2; summary of the method: as §1
[6] = target: Nonstructural protein 3 (Zika virus, UniProt A0A024AXB9); assay: Inhibition of Zika virus NS2B-NS3 protease using Bz-Nle-Lys-Lys-Arg-AMC as substrate preincubated for 10 mins followed by substrate addition and measured for 70 secs by fluorophotometric analysis; summary of the method: as §1
Sequence of Nonstructural protein 3 (A0A024AXB9 whole entry): as the sequence (A0A024AXB9 as listed by the source) above

inhibition [1] | inhibition [2] | Ki [3] | inhibition [4] | Ki [5] | Ki [6] | Compound
Active | Active | 25.5 µM | Active | 0.09 µM | 2.3 µM | Cc1ccc(C(=O)NCC(O)CN2CCCC2)cc1OCCN (stereo not given)
– | Active | 7.4 µM | Active | – | 11.5 µM | COc1cc(CN2CC(O)C2)ccc1OCC(O)CN1CCC(O)CC1 (stereo not given)

Source: ChEMBL document CHEMBL4602711, “Catching a Moving Target: Comparative Modeling of Flaviviral NS2B-NS3 Reveals Small Molecule Zika Protease Inhibitors” (ACS Med Chem Lett, 2020)
